Data on one molecule can be found in ChEMBL document CHEMBL3994676, “Encapsulation of Mitoxantrone within Cucurbit[8]uril Decreases Toxicity and Enhances Survival in a Mouse Model of Cancer” (ACS Med Chem Lett, 2017).

A short description of data set [1]: Drug uptake in mouse 4T1.2 cell lysosomes at 5 uM encapsulated within cucurbit[8]uril after 20 mins by LysoTracker Green staining based laser scanning confocal microscopic method. The data set is classed as ADME, Lysosome.
Data set [2] concerns 4T1.2. Briefly: Growth inhibition of mouse 4T1.2 cells up to 20000 nM after 48 hrs by MTT assay. The data set is classed as functional, cell-based. On the technique in general: Formazan colour is commonly taken as a measure of viable cells.
Data set [3] deals with 4T1.2. The experiment in a line: Growth inhibition of mouse 4T1.2 cells up to 20000 nM encapsulated within cucurbit[8]uril after 48 hrs by MTT assay. It counts as functional, cell-based.
Data set [4] relates to Mus musculus. The experiment in a line: Toxicity in Balb/c mouse assessed as body weight loss at 2 mg/kg, iv administered twice weekly for 2 weeks relative to control. It counts as organism-based. Particulars: in vivo, 336 h. A digest of the protocol:
(§1)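 Non-tumor-bearing female Balb/c mice (9 weeks old), four per group, were dosed iv by tail vein on days 0, 3, 7 and 10. Dose was 2 mg/kg as mitoxantrone (complex adds 3 mg/kg Q[8]) in 0.9% saline vehicle. Body weight was recorded daily and expressed as mean change from baseline.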

The test system of data set [5] is Mus musculus. The experiment in a line: Toxicity in Balb/c mouse assessed as body weight loss at 3 mg/kg, iv encapsulated within cucurbit[8]uril administered twice weekly for 2 weeks. It counts as organism-based. As to conditions: in vivo, 336 h. A digest of the protocol: as §1
Data set [6] deals with Mus musculus. Briefly: Toxicity in Balb/c mouse implanted with mouse 4T1.2 cells assessed as body weight loss at 3 mg/kg, iv encapsulated within cucurbit[8]uril administered twice weekly for 2 weeks. The data set is classed as organism-based. Particulars: in vivo, 336 h. A digest of the protocol:
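Mice bore orthotopic 4T1.2 mammary fat pad tumors, with treatment begun on day 8. Dosing was iv twice weekly for 2 weeks at 2 mg/kg mitoxantrone plus 3 mg/kg Q[8], in saline vehicle. Body weight was monitored. Culling at >20% weight loss, tumor >1500 mm3, or metastatic distress.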

The subject of data set [7] is 4T1.2. Briefly: Antitumor activity against mouse 4T1.2 cells implanted in Balb/c mouse assessed as tumor growth inhibition at 2 mg/kg, iv administered twice weekly for 2 weeks. It counts as functional, organism-based. In short, it runs like this: (§2)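 Female Balb/c mice given 1 × 105 4T1.2 cells into the fourth mammary fat pad. Dosing started once tumors were palpable on day 8. Dosed iv by tail vein twice weekly for 2 weeks, 2 mg/kg as mitoxantrone (complex adds 3 mg/kg Q[8]), in 0.9% saline vehicle. Primary tumors measured with digital calipers. Groups n = 10–11. One-way ANOVA against vehicle.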

The test system of data set [8] is 4T1.2. The experiment in a line: Antitumor activity against mouse 4T1.2 cells implanted in Balb/c mouse assessed as tumor growth inhibition at 3 mg/kg, iv encapsulated within cucurbit[8]uril administered twice weekly for 2 weeks. The data set is classed as functional, organism-based. A digest of the protocol:
as §2

In data set [9] the test system is 4T1.2. The experiment in a line: Antitumor activity against mouse 4T1.2 cells implanted in Balb/c mouse assessed as mouse survival time at 3 mg/kg, iv encapsulated within cucurbit[8]uril administered twice weekly for 2 weeks measured up to 33 days. The data set is classed as functional. A digest of the protocol: (§3)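 Female Balb/c mice given 1 × 10^5 4T1.2 cells into the fourth mammary fat pad. Treatment started on day 8 once tumours were palpable: 2 mg/kg mitoxantrone-equivalent (complex formulation also 3 mg/kg Q[8]) or 0.9% saline vehicle, by tail-vein iv, twice weekly for 2 weeks. Monitored to day 33. Culled at >20% weight loss, tumour >1500 mm3 or metastatic distress. Kaplan–Meier analysis with log-rank test.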

The test system of data set [10] is 4T1.2. The experiment in a line: Antitumor activity against mouse 4T1.2 cells implanted in Balb/c mouse assessed as mouse survival rate at 2 mg/kg, iv administered twice weekly for 2 weeks measured up to 33 days (rvb = 30%). The data set is classed as functional. Particulars: 4T1.2, iv. A digest of the protocol: as §3
Data set [11] is described as follows: Drug uptake in mouse 4T1.2 cell at 5 uM after 4 hrs by laser scanning confocal microscopic method.
Data set [12] can be described thus: Drug uptake in mouse 4T1.2 cell at 5 uM encapsulated within cucurbit[8]uril after 4 hrs by laser scanning confocal microscopic method.

Calls of active or inactive are those of the source. No cut-off for these calls is given here.

On to `O=C1c2c(O)ccc(O)c2C(=O)c2c(NCCNCCO)ccc(NCCNCCO)c21` [MITOXANTRONE], for which the Drug uptake result in [1], in [11] and in data set [12] was “Active” in each case. Further, the “growth inhibition (GI)” value in the data set on 4T1.2 [2] and in the data set on 4T1.2 [3] was “Active” in each case. Moreover, the Activity is 15% in the data set on Mus musculus [4], “Non-Toxic” in the data set on Mus musculus [5] and “Non-Toxic” with Mus musculus [6]. Also, the TGI result with 4T1.2 [7] and with 4T1.2 [8] was “Active” each time. Besides, in the data set with 4T1.2 [9], the Survival came to 26 days. Further, the survival at 2 mg/kg in the data set with 4T1.2 [10] is 60%.
